The values below come from the RNAGym collection of RNA variant scans (doi:10.1126/science.aae0568).

Fewer inactive variants are shown than the library holds.

B1: tRNA (parent)
chain: GUUCCGUUGGCGUAAUGGUAACGCGUCUCCCUCCUAAGGAGAAGACUGCGGGUUCGAGUCCCGUACGGAACG

Variants of B1 are the subject of this series. Put plainly: yeast fitness relative to wild type (ratio to wild type); higher = fitter; tRNA-Arg(CCU), competitive growth, 37 C, YPD. The method in brief: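 Genotype frequency changes were the basis for Darwinian fitness relative to wild type. The frequencies came from 100-nucleotide paired-end sequencing of gene amplicons from the start population and each end population of pooled yeast strains with tRNA-Arg(CCU) gene variants at the native locus. Competition ran in YPD at 37°C for 24 hours in six replicates, genotypes needed ≥ 100 starting reads, and estimates < 0.5 were set to 0.5.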
Consider GUUGCGUUGGCGUAAUAGUAACGCGUCUCCCUCCUAAGGAGAAGACUGCGGGUUCGAGUCCCGUACGGAACG, for which the yeast fitness stood at 0.724.

Consider GUUGCGUUGGCAUAAUGGUAACGCGUCUCCCUCCUAAGGAGAAGACUGCGGGUUCGAGUCCCGUACGUAACG, for which the yeast fitness is at most 0.5.

In the case of GUUGCGUUGGCGUAAUGGUAACAAGUCUCCAUCCUGAGGAGAAGACUGCGGGUUCGAGUCCCGUACGGAACG, the yeast fitness is at most 0.5.

As to GUUGCGUUGGCAUAAUGGUAACGUGUCUCCCUCCUAAGGAGAAGACUGCGGGUUCGAGUCCCGUACGGAACG, the yeast fitness is at most 0.5.

On to GUUGCGUUGGCGUAAUGGUAACACGUCUCCCUCCUGAGGAGAAGACUGCGGGUUCGAGUCCCGUACGUAACG, for which the yeast fitness is at most 0.5.

As to GUUGCGUUGGCAUAAUGGUAACGCGUCUCCCUCCUAAGGAGAAGACUGUGGGUUCGAGUAACGUACGGAACG, the yeast fitness was at most 0.5.

Turning to GUUGCGUUGGCGUAAUGGUAACGCAUCUCCCUCCUAAGGAGAAGACUGCGGGUUCGAGUCCCGUACGGAACG, the yeast fitness came to 0.894.

As for GUUGCGUUGGCAUAAUGGCAACGCGUCUGCCUCCUAAGGAGAAGACUGCGGGUUCGGGUCACGUCUGGAACG, the yeast fitness came to 0.634.

Turning to GUUGCGUUGGCGUAAUGGUAACGCGUCUCCCUCCUAACGAGAAGACUGCGGGUUCGAGUCCCAUACGCGACG, the yeast fitness was at most 0.5.

GUUGCGUUGGCGUAAUGGUAACCCGUCUUCCUCCUAAGGAGAAGACUGCGGGUUCGAGUCCCGUACGGAACG: the yeast fitness amounted to 0.501.

On to GUUGCGUUGGCGUAAUAGUAACGCGUCUCCCUCCUAAGGAGAAGACUGCGGGUUCGGGUCCCGUACGGAACG, for which the yeast fitness is at most 0.5.

On to GUUGCGUUGGCGUAAUAGUAACGCGUCUCUCUCCUAAGGAGAAGACUGCGGGUUCGAGUCCCGUACGGAACG, for which the yeast fitness was at most 0.5.

As for GUUGCGUUGGCAUAAUGGUAACGCGUCUCUCUCCUAAGGAGAAGACUGCGGGUUCGAGUCCCAUACGCAACG, the yeast fitness came out at 0.574.

Regarding GUUGCGUUGGCGUAAUGGUAACGCGUCUCCCUCCUAAGGAGAACACAGCGGGUUCGAGUCCCGUACGGAACG, the yeast fitness stood at 0.592.

Take GUUGCGUUGGCGUAAUGCUAACGCGUCUCCCUGCUAAGGAAAAGACUGCGGGUUGGAGUCCCGUACGGAACG: the yeast fitness was at most 0.5.

In the case of GUUGCGUUGGCAUAAUGGUAACGCGACUCCCUCCUAAGGAGAAGACUGCGGGUUCGAGUCCCGUACGGAACG, the yeast fitness was at most 0.5.

GUUGCGUUGGCAUAAUGGUAACGCGUCUCCCUCCUAAGGAGAAGACUGCGGGUUCGAGUCCCGUACGGAACG: the yeast fitness is 0.781.

For the variant GUUGCGUUGGCGUAAUGGUAACGCCUCUCGCUCCUAAGGAGAAGACUGCGGGUUCGAGUCCCGUACGGAACG, the yeast fitness is 0.622.

As to GUUGCGUUGGCAUAAUGGUAACGCGUCUCCCUCCUAAGGAGAAGACUGCGGGUUCGAGUCCCGUAGGGAACG, the yeast fitness came out at 0.503.

GUUGCGUUGGCGUAAUCGUAAGGCGUCUCCCUCCUAAGGAGAAGACUGCGGGUUCGAGUCCCGUACGGAACG: the yeast fitness is at most 0.5.

Regarding GUUGCGUUGGCGUAAUUGUAACACGUCUCCCUCCUAAGGAGAAGACUGCGGGUUAGAGUCACGUACGGAACG, the yeast fitness was at most 0.5.

Turning to GUUGCGUUGGCGUAAUGCUAACGCGUCUCCCUCCUAAGGAGAAGACUGCGAGUUCGAGUCCCGUACGGAACG, the yeast fitness was at most 0.5.

For GUUGCGUUGGCGUAAUGGUAACGCGUCUCCCUCCUAAGGACAAGAAUGCGGGUUCGAGUCCCGUACGGAACG, the yeast fitness came to 0.709.

Turning to GUUGCGUUGGCGUAAUGGUAACACGUCUGCCUCCUACGGAGAAGACUGCGGGUUCGAGUCGCGUACGGAACG, the yeast fitness was at most 0.5.

As to GUUGCGUUGGCGUAAUGGUAACACGUCUGCCUCCUACGGAGAAGACUGCGGGUUCGAGUGCCGUACGGAACG, the yeast fitness turned out to be 0.808.

For GUUGCGUUGGCGUAAUGCUAACGCGUCUCCCUCCUAAGGAGAAGACUGCGGGUUCGAGUCCCGUUCGGAACG, the yeast fitness is at most 0.5.

On to GUUGCGUUGGCGUAAUAGUAACGCGUCACCGUCCUAAGGAGAAGACUGCGGGUUCGGGUCCUGUACGGAACG, for which the yeast fitness was at most 0.5.

With GUUGCGUUGGCGUAAUGGUAACCCGUCUCCCUCCUAAGGAGAAGACUGCGGGUUCCAGUCCCGUACGGAACG, the yeast fitness is at most 0.5.

In the case of GUUGCGUUGGCGUAAUGGUAACGCGUCUCCCUCCUAAGGAAAAGACUGCGGGUUCGAGUCCCGUAUGGAACG, the yeast fitness came out at 0.525.

As for GUUGCGUUGGCGUAAUAGUAACGCGUCUCCCUCCUAAGGAGAGGACUGCGGGUUCGAGUCCCGUACGGAACG, the yeast fitness is at most 0.5.

Turning to GUUGCGUUGGCGUAAUGGUAACGCGUCUCCCUCCUAAGGAGAAACCUGCGGGUUCGAGUCCCGUACGGAACG, the yeast fitness is at most 0.5.

On to GUUGCGUUGGCGUAAUGGUAACCCGUCUCCCUCCUAAGGAGAAGUCUGCGGGUUCGAGUCCCGUACGGAACG, for which the yeast fitness is at most 0.5.

On to GUUGCGUUGGCGUAAUGGUAACCCGUCUCCCUCCUAAGGAGAAGACUGCGGAUCCGAGUCCCGUACGGAACG, for which the yeast fitness is at most 0.5.

With GUUGCGUUGGCGUAAUGGUAACGCGUCUCCCUCCUAAGGAGAAGACUAUACGUUCGAGUCCCGAACGGACCG, the yeast fitness was at most 0.5.

For the variant GUUGCGUUGGCGUAAUGGUAACGCGUCUCCCUCCUAAGGAGAAAACUGCGGGUUCGAGUCCCGUACGGAACG, the yeast fitness was found to be 0.726.

Regarding GUUGCGUUGGCGUAAUGGUAACGCGUCUCCCUCCUAAGGAGAACACUGCGGGUUCGAGUCCCGUACGGAACG, the yeast fitness was found to be 0.826.

For the variant GUUGCGUUGGCGUAAUGGUAACGCGUCUCCCUCCUAAAGAGAAGACUGCGGGUUUGAGUCCCGUACGGAACG, the yeast fitness was at most 0.5.
